Source: ChEMBL document CHEMBL3045952, “Design, synthesis, and fungicidal activity of novel analogues of pyrrolnitrin” (J Agric Food Chem, 2009)

What was measured:
Assay type in all cases: functional
Settings in all cases: read-out: GI
Fusarium oxysporum [1] = experiment: Fungicidal activity against Fusarium oxysporum assessed as mycelium growth inhibition at 50 ug/mL by mycelium growth rate method
Outline: (§1)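 In vitro mycelium growth rate method, with fenpiclonil as control. Compounds were tested at 50, 20 and 10 μg mL-1. Mycelial diameters were measured once the mycelia had grown completely. Inhibition (%) = (D1 − D2)/D1 × 100, where D1 is the mean mycelial diameter in the blank and D2 is the mean diameter with compound.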

[2] = tested on: Botryosphaeria berengeriana; experiment: Fungicidal activity against Botryosphaeria berengeriana assessed as mycelium growth inhibition at 10 ug/mL by mycelium growth rate method; outline: as §1
[3] = tested on: Botryosphaeria berengeriana; experiment: Fungicidal activity against Botryosphaeria berengeriana assessed as mycelium growth inhibition at 20 ug/mL by mycelium growth rate method; outline: as §1
Fusarium graminearum [4] = experiment: Fungicidal activity against Fusarium graminearum assessed as mycelium growth inhibition at 10 ug/mL by mycelium growth rate method; outline: as §1
[5] = tested on: Botryosphaeria berengeriana; experiment: Fungicidal activity against Botryosphaeria berengeriana assessed as mycelium growth inhibition at 50 ug/mL by mycelium growth rate method; outline: as §1
Fusarium graminearum [6] = experiment: Fungicidal activity against Fusarium graminearum assessed as mycelium growth inhibition at 50 ug/mL by mycelium growth rate method; outline: as §1
Fusarium graminearum [7] = experiment: Fungicidal activity against Fusarium graminearum assessed as mycelium growth inhibition at 20 ug/mL by mycelium growth rate method; outline: as §1
Alternaria solani [8] = experiment: Fungicidal activity against Alternaria solani assessed as mycelium growth inhibition at 10 ug/mL by mycelium growth rate method; outline: as §1
Alternaria solani [9] = experiment: Fungicidal activity against Alternaria solani assessed as mycelium growth inhibition at 20 ug/mL by mycelium growth rate method; outline: as §1
Alternaria solani [10] = experiment: Fungicidal activity against Alternaria solani assessed as mycelium growth inhibition at 50 ug/mL by mycelium growth rate method; outline: as §1
Mycosphaerella arachidis [11] = experiment: Fungicidal activity against Mycosphaerella arachidis assessed as mycelium growth inhibition at 10 ug/mL by mycelium growth rate method; outline: as §1
Mycosphaerella arachidis [12] = experiment: Fungicidal activity against Mycosphaerella arachidis assessed as mycelium growth inhibition at 20 ug/mL by mycelium growth rate method; outline: as §1
Mycosphaerella arachidis [13] = experiment: Fungicidal activity against Mycosphaerella arachidis assessed as mycelium growth inhibition at 50 ug/mL by mycelium growth rate method; outline: as §1
Fusarium oxysporum [14] = experiment: Fungicidal activity against Fusarium oxysporum assessed as mycelium growth inhibition at 10 ug/mL by mycelium growth rate method; outline: as §1
Fusarium oxysporum [15] = experiment: Fungicidal activity against Fusarium oxysporum assessed as mycelium growth inhibition at 20 ug/mL by mycelium growth rate method; outline: as §1

Structure (SMILES) | inhibition of growth at 50 µg/mL (Fusarium oxysporum [1]) | inhibition of growth at 10 µg/mL [2] | inhibition of growth at 20 µg/mL [3] | inhibition of growth at 10 µg/mL (Fusarium graminearum [4]) | inhibition of growth at 50 µg/mL [5] | inhibition of growth at 50 µg/mL (Fusarium graminearum [6]) | inhibition of growth at 20 µg/mL (Fusarium graminearum [7]) | inhibition of growth at 10 µg/mL (Alternaria solani [8]) | inhibition of growth at 20 µg/mL (Alternaria solani [9]) | inhibition of growth at 50 µg/mL (Alternaria solani [10]) | inhibition of growth at 10 µg/mL (Mycosphaerella arachidis [11]) | inhibition of growth at 20 µg/mL (Mycosphaerella arachidis [12]) | inhibition of growth at 50 µg/mL (Mycosphaerella arachidis [13]) | inhibition of growth at 10 µg/mL (Fusarium oxysporum [14]) | inhibition of growth at 20 µg/mL (Fusarium oxysporum [15])
O=[N+]([O-])c1cc(Cl)ccc1-c1ccsc1 | 75% | 14% | 38% | 13% | 80% | 39% | 21% | 0% | 20% | 55% | 0% | 6% | 25% | 25% | 43%
O=[N+]([O-])c1cc(-c2ccccc2[N+](=O)[O-])cs1 | 0% | 0% | 9% | 1% | 20% | 25% | 7% | 6% | 16% | 22% | 8% | 16% | 20% | 0% | 0%
O=[N+]([O-])c1cc(Cl)cc(Cl)c1-c1ccsc1[N+](=O)[O-] | 28% | 2% | 17% | 0% | 27% | 0% | 0% | 16% | 32% | 38% | 0% | 11% | 27% | 10% | 14%
O=[N+]([O-])c1ccccc1-c1ccsc1[N+](=O)[O-] | 22% | 0% | 25% | 6% | 30% | 23% | 14% | 9% | 16% | 25% | 8% | 16% | 25% | 0% | 13%
O=[N+]([O-])c1cc(-c2cc(Cl)c(F)cc2[N+](=O)[O-])cs1 | 10% | 0% | 2% | 0% | 14% | 0% | 0% | 0% | 16% | 25% | 0% | 11% | 16% | 0% | 7%
O=[N+]([O-])c1sccc1-c1c(Cl)cc(Cl)c(Cl)c1[N+](=O)[O-] | 22% | 0% | 13% | 0% | 40% | 0% | 0% | 0% | 26% | 34% | 5% | 25% | 40% | 0% | 0%
O=[N+]([O-])c1cc(F)ccc1-c1ccsc1[N+](=O)[O-] | 17% | 0% | 4% | 0% | 14% | 0% | 0% | 9% | 25% | 48% | 0% | 0% | 16% | 0% | 7%
O=[N+]([O-])c1cc(Cl)cc(Cl)c1-c1ccsc1 | 87% | 42% | 72% | 8% | 82% | 39% | 26% | 20% | 55% | 60% | 0% | 18% | 25% | 56% | 81%
O=[N+]([O-])c1ccc(F)cc1-c1ccsc1 | 87% | 0% | 36% | 21% | 72% | 65% | 43% | 5% | 25% | 75% | 0% | 12% | 25% | 18% | 50%
O=[N+]([O-])c1cc(-c2c(Cl)cc(Cl)cc2[N+](=O)[O-])cs1 | 39% | 10% | 17% | 8% | 25% | 24% | 16% | 25% | 32% | 41% | 5% | 16% | 27% | 21% | 32%
O=[N+]([O-])c1cc(-c2cc(F)ccc2[N+](=O)[O-])cs1 | 28% | 0% | 8% | 0% | 27% | 16% | 0% | 0% | 16% | 35% | 0% | 22% | 33% | 0% | 10%
O=[N+]([O-])c1cc(F)c(Cl)cc1-c1ccsc1[N+](=O)[O-] | 39% | 12% | 36% | 0% | 42% | 20% | 4% | 48% | 54% | 61% | 0% | 5% | 18% | 14% | 28%
O=[N+]([O-])c1cc(-c2c(Cl)cc(Cl)c(Cl)c2[N+](=O)[O-])cs1 | 4% | 0% | 10% | 0% | 24% | 0% | 0% | 17% | 26% | 34% | 5% | 20% | 35% | 0% | 0%
O=[N+]([O-])c1ccccc1-c1ccsc1 | 68% | 20% | 68% | 13% | 88% | 65% | 43% | 0% | 30% | 75% | 0% | 0% | 18% | 12% | 31%
